In general, MIC refers to the smallest concentration in the dilution series that meets the test's criterion for growth inhibition.

One series concerns Candida albicans SC5314. The experiment in a line: MIC, CLSI broth microdilution. The class given is cell-based. As to conditions: SC5314, 24 h, read-out: MIC C. alb SC5314. In outline: (§1)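 CLSI broth microdilution (M27-A3 and M60). Strains are kept frozen in YPD with 40% glycerol, passaged twice on Sabouraud dextrose agar at 30 °C, then grown overnight in YPD at 30 °C with shaking. Test compound is dissolved in DMSO, serially diluted in growth medium, inoculated, and incubated at 30 °C. Candida spp. are read at 24 h, C. glabrata at 48 h and C. neoformans at 72 h. MIC is the first well with ≥50% growth reduction versus the drug-free well.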
(In general: Dilution methods test growth across graded concentrations, often in twofold steps.)

Another series deals with Candida tropicalis 2718. The experiment in a line: MIC, CLSI broth microdilution. Format: cell-based. As to conditions: Candida tropicalis, 2718, 24 h, read-out: MIC C. tro 2718. In outline:
as §1

For series [1], the system named is Cryptococcus neoformans H99. The experiment in a line: MIC, CLSI broth microdilution. As to conditions: H99, 72 h, read-out: MIC C. neo H99. Format: cell-based. The gist of the method: as §1
Series [2] has as its system Aspergillus fumigatus 7544. The experiment in a line: MIC, CLSI broth microdilution. The class given is cell-based. As to conditions: Aspergillus fumigatus, 7544, 48 h, read-out: MIC A. fum 7544. The gist of the method: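 Mould MIC by CLSI broth microdilution (M27-A3 and M60). The strain comes from a frozen YPD/40% glycerol stock. Test compound is dissolved in DMSO and serially diluted in growth medium. Wells are inoculated and incubated at 35 °C for 48 h. MIC is the first well with ≥50% growth reduction versus the drug-free control.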

In the next series the test system is Candida albicans. As to conditions: cited from earlier work.
Another series in a line: Hemolysis assay. As to conditions: rabbit, rabbit red blood cell suspension. Format: cell-based.
The subject of the next series is C. auris 789. The experiment in a line: MIC against drug-resistant C. auris clinical isolate. Format: cell-based, Candida auris. As to conditions: Candidozyma auris, 789, 24 h, read-out: MIC C. aur 789.
The subject of another series is C. auris 791. Described as above. The class given is cell-based, Candida auris. As to conditions: Candidozyma auris, 791, 24 h, read-out: MIC C. aur 791.
Another series relates to C. auris 887. Described as above. Format: cell-based, Candida auris. The following applies: Candidozyma auris, 887, 24 h, read-out: MIC C. aur 887.
A further series concerns C. auris 888. Described as above. The class given is cell-based, Candida auris. As to conditions: Candidozyma auris, 888, 24 h, read-out: MIC C. aur 888.
In another series the test system is C. auris D12. The description is as above. As to conditions: Candidozyma auris, D12, 24 h, read-out: MIC C. aur D12. The class given is cell-based, Candida auris.
A further series concerns C. auris BS12372. Described as above. Format: cell-based, Candida auris. The following applies: Candidozyma auris, BS12372, 24 h, read-out: MIC C. aur BS12372.
The subject of series [3] is sterol composition in C. albicans SC5314. The experiment in a line: Sterol composition analysis by GC-MS. Format: cell-based, Candida albicans. As to conditions: compounds at 0.008 μg/mL, FLC at 8 μg/mL.

≈ marks a conversion by molar mass, not a printed value. Where only a bound is given, the exact number is not on record here.

As for `C[C@@H](c1ncncc1F)[C@](O)(Cn1cncn1)c1ccc(F)cc1F` [VOC, voriconazole], the MIC in the series on Candida albicans SC5314 is < 0.008 µg/mL; in the series with Candida tropicalis 2718 it was < 0.008 µg/mL; in series [1] it was 0.0625 µg/mL (≈ 0.179 µM); in [2] it was 0.125 µg/mL (≈ 0.358 µM). Besides, the “MIC against Candida albicans” value in the series on Candida albicans is 0.06 µg/mL (≈ 0.172 µM).

Take `C[C@@H]1[C@H](O)[C@@H](C)/C=C/C=C/C=C/C=C/C=C/C=C/C=C/[C@H](O[C@@H]2O[C@H](C)[C@@H](O)[C@H](N)[C@@H]2O)C[C@@H]2O[C@](O)(C[C@@H](O)C[C@@H](O)[C@H](O)CC[C@@H](O)C[C@@H](O)CC(=O)O[C@H]1C)C[C@H](O)[C@H]2C(=O)O` [AmB, amphotericin B]: in “Hemolysis assay”, the hemolysis at 1 h, 32 μg/mL was determined as 26.8% and the hemolysis at 1 h, 64 μg/mL was 100%.

Turning to `OC(Cn1cncn1)(Cn1cncn1)c1ccc(F)cc1F` [FLC, fluconazole], the MIC in the series with Candida albicans SC5314 was 0.25 µg/mL (≈ 0.816 µM); in the series with Candida tropicalis 2718, < 0.125 µg/mL; in [1], 8 µg/mL (≈ 26.1 µM); in [2], > 64 µg/mL; in the series with C. auris 789, > 64 µg/mL; in the series on C. auris 791 it was > 64 µg/mL. For the same compound, the MIC in the series on C. auris 887, with C. auris 888, in the series with C. auris D12 and in the series with C. auris BS12372 was > 64 µg/mL in each case. In [3], the “ergosterol content in treated cells” value is reported as “almost completely depleted”.

For the compound `CC[C@@H]([C@H](C)O)n1ncn(-c2ccc(N3CCN(c4ccc(OC[C@@H]5CO[C@@](Cn6cncn6)(c6ccc(F)cc6F)C5)cc4)CC3)cc2)c1=O` [POS, posaconazole], the minimum inhibitory concentration (MIC) in the series on Candida albicans SC5314 is < 0.008 µg/mL; in the series with Candida tropicalis 2718 it was < 0.008 µg/mL; in [1], < 0.008 µg/mL; in series [2], 0.125 µg/mL (≈ 0.178 µM).

With `O[C@@](Cn1cnnn1)(c1ccc(F)cc1F)C(F)(F)c1ccc(-c2ccc(OCC(F)(F)F)cc2)cn1` [OTC, oteseconazole], the MIC was < 0.008 µg/mL in the series on Candida albicans SC5314; < 0.008 µg/mL with Candida tropicalis 2718; < 0.008 µg/mL in series [1]; > 64 µg/mL in series [2]; 2 µg/mL (≈ 3.79 µM) in the series on C. auris 789; 8 µg/mL (≈ 15.2 µM) with C. auris 791. For the same compound, the MIC in the series on C. auris 887 is 4 µg/mL (≈ 7.58 µM); in the series with C. auris 888, 8 µg/mL (≈ 15.2 µM); in the series on C. auris D12, 0.25 µg/mL (≈ 0.474 µM); in the series on C. auris BS12372 it was < 0.0625 µg/mL.

Values taken from publication PMC10193422 (ACS Omega, 2023).
